Bioassay records deposited in PubChem by several laboratories.
Many of the other results were omitted from the sample, so hits are more common in it than they were.
Glyco luc inh: blocks N-linked glycosylation in D54 reporter cells; 360,000 compounds, 0.23% hits; reporter increase, % at 12.5 µM; AID 588692; D54 ERlucT glycosylation luciferase reporter, 24 h; percent of 100 nM tunicamycin response;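 active = mean luciferase reporter signal, scaled so untreated is 0 and the glycosylation-blocking control 100, at or above a set limit in every replicate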;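 also: luciferase carries N-glycosylation sites so blocking glycosylation raises the light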
ALR inh: human ALR oxidase inhibition via reduced H2O2; P55789; purified ALR, DTT oxidation, H2O2 HRP-luminol luminescence; inhibition, % (no concentration beside the values); 290,000 compounds, 3.8% hits; AID 485317;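 active = mean replicate inhibition above about 79%, with every replicate also reaching it, limit read from the data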
Target sequence (P55789 whole entry, looked up): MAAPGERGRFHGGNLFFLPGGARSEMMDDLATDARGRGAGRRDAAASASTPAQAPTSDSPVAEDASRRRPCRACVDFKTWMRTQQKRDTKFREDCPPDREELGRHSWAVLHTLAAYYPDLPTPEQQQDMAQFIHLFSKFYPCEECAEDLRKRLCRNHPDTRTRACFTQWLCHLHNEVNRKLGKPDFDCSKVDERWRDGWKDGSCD
T cell modulator: T cell immune modulators affecting CD8 T cell-vesicle binding; 2C CD8+ T cell-vesicle binding, flow cytometry; stronger effect = lower value; response (vesicle binding), % at 7 µM; 330,000 compounds, 0.068% hits; AID 2052;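 active = response, share of CD8 T cells binding vesicles, and their 90th percentile fluorescence all below set limits, cut at about 80% in these data, passing the limit was not always enough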;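 also: values below 100% mean blocked vesicle binding to the CD8+ T cells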
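Read-out – percent CD8+ FL2 mean versus row control · System – murine 2C transgenic CD8+ T lymphocytes · Times – 1.5 h cell–vesicle binding at 37 °C, then 20 min icy labelling · Control set – naked vesicles low, QL9 vesicles with vehicle high · Detection – cytometric PE anti-B7-1 and Alexa647 anti-CD8 signals after 1% paraformaldehyde fixation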
Of the large screens only hits and unclear results are named; the others gave an inactive call.

CCc1nc2c(OCC(=O)c3ccc(F)cc3)cccn2c1N(C)C(=O)c1cccs1	none (no result: ALR inh, T cell modulator)
COc1cccc(O[C@@H]2O[C@@H]3COC(C)(C)O[C@H]3[C@H](O)[C@H]2NC(C)=O)c1	none (no result: ALR inh)
CN(CC(=O)N1CCOCC1)C(=O)CSc1nc2ccccc2s1	none
COc1ccc(NC2CCCN(C(=O)COc3ccc(C(C)=O)cc3)C2)cc1 (configuration not stated)	none (no result: ALR inh, T cell modulator)
Cc1cc(NC(=O)CSCC(=O)N2CCN(c3ccccc3)CC2)no1	ALR inh 99
C=CCN(Cc1cn(C)nc1-c1cccc(Cl)c1)C1CCS(=O)(=O)C1 (configuration not stated)	none
CCn1c(CC(=O)Nc2ccccc2)nnc1SCC(=O)Nc1nnc(C)s1	none
COc1cc(/C=N/NC(=O)C(N)=O)cc(OC)c1O	ALR inh 98.8
COc1ccc(C(=O)c2sc(Nc3ccccc3)nc2N)cc1	none
O=C(Nn1cnnc1)c1ccc(Cl)c([N+](=O)[O-])c1	none (no result: ALR inh)
Cc1ccc(C2(c3noc(CN4CCC(c5ccncc5)CC4)n3)CCCC2)cc1	none
CC(=O)c1cccc(OCC(=O)Nc2cccc(C(=O)Nc3c(C)n(C)n(-c4ccccc4)c3=O)c2)c1	none (no result: ALR inh)
COc1ccccc1NC(=O)CCCn1c(=S)[nH]c2ccccc2c1=O	none
COc1ccc(-c2cc(C(=O)NN)[nH]n2)cc1OC	ALR inh 98
COc1ccccc1-[n+]1c(C)cc(/C=C2\Sc3ccccc3N2C)cc1C	ALR inh 98.2
N#Cc1c(N)n(CCc2ccc(F)cc2)c2nc3ccccc3nc12	Glyco luc inh 58
COc1cccc(C(=O)N2CCN(Cc3ccc(OC)cc3OC)CC2)c1	none
Cc1ccc(N=C2NC(=O)C(CC(=O)NCc3ccccc3)S2)cc1C (configuration not stated)	none
C=CCN(C(=O)c1csnn1)C(C(=O)NC1CCCCC1)c1ccccc1 (configuration not stated)	none
Cc1cc(C)c(NC(=O)CSc2nc3ncc(Cl)cc3[nH]2)c(C)c1	none
Cc1cc(Br)ccc1NC(=O)CNC(=O)CN(C)C1CCS(=O)(=O)C1 (configuration not stated)	none (no result: ALR inh, T cell modulator)
COCCCN1C(=O)C(=O)/C(=C(/O)c2ccc3c(c2)OCCO3)C1c1ccc(C(=O)OC)cc1 (configuration not stated)	ALR inh 84.6
CCN(CC)CCNc1nc2cc(OC)c(OC)cc2c2nc(-c3ccccc3)nn12	Glyco luc inh 71 (no result: ALR inh)
CN(C)c1ccc(C2N(c3ccc(F)cc3)C(=O)C3CCCN32)cc1 (configuration not stated)	ALR inh 97
COc1cc(/C=N/Nc2nn3cnnc3c3ccccc23)ccc1O	none
Cc1[nH]nc(Nc2ccc(O)cc2)c1[N+](=O)[O-]	ALR inh 99.5
Cc1ccc(S(=O)(=O)NCc2n[nH]c(=S)n2C)cc1	none
COc1ccc(-c2nc(CS(=O)CC(=O)NC3CCCCC3C)c(C)o2)cc1OC (configuration not stated)	ALR inh 98.8
NS(=O)(=O)c1ccc(N2C(=O)CCCC2=O)cc1	none (no result: ALR inh, T cell modulator)
O=C(O)C1CC=CCC1C(=O)NCCCN1CCCC1=O (configuration not stated)	none
COc1cc(/C=C2\C(=O)ON=C2c2ccccc2)cc(Cl)c1O	ALR inh 99
CCS(=O)(=O)CCSc1nc2ccccc2s1	ALR inh 99
CN(C)S(=O)(=O)c1cccc(NC(=O)CSc2nc3c(cc2C#N)C(=O)CC(C)(C)C3)c1	ALR inh 98
NC(=O)c1ccc(-c2ccc(Br)cc2)o1	ALR inh 98.3
O=C1OCCC1Sc1nc2ccccc2s1 (configuration not stated)	ALR inh 98
CC1(C(=O)NS(=O)(=O)c2ccc(Cl)cc2)CCN1C(=O)Cc1ccsc1 (configuration not stated)	none (no result: ALR inh, T cell modulator)
CC(Sc1nc2ccccc2s1)C(=O)N1CCOCC1 (configuration not stated)	ALR inh 99
CC(=O)Nc1ccc(S(=O)(=O)NNC(=O)COc2ccc(C)cc2)cc1	none
O=C(C=Cc1ccccc1)N1CCCCC1	none (no result: ALR inh, T cell modulator)
COc1cc(/C=C2/C(=O)ON=C2c2ccccc2)ccc1O	ALR inh 95
Cc1ccn2c(=O)nc(SCC(=O)Nc3ccc4c(c3)OCO4)nc2c1	ALR inh inconclusive
O=C(Nc1cccnc1)c1ccc2ccccc2c1O	ALR inh 91.4
Cc1cc(-c2ccccc2)c2c(=O)n(-c3ccccc3)[nH]c2n1	ALR inh 99
COc1ccc(N2CCN(C(=O)COC(=O)CSc3ccccc3)CC2)cc1	none (no result: ALR inh, T cell modulator)
CC(c1nnc(SCC(=O)Nc2cccnc2Cl)n1Cc1ccccc1)N(C)C (configuration not stated)	ALR inh 86.8
O=C(CN1CCOCC1)NN1CC(=O)N(c2ccc(Cl)cc2)CC1=O	none
COc1ccccc1C(=O)NNC(=O)CN1C(=O)c2ccccc2C1=O	none
c1ccc(CN2CCN(c3ncnc4c3[nH]c3ccccc34)CC2)cc1	ALR inh 94.6
S=c1[nH]nc(COc2ccccc2)n1/N=C/c1ccccn1	none
O=C(Nc1ccc2c(c1)nc1n2CCOC1)c1ccco1	none (no result: ALR inh)
Cc1ccc2c(CC(=O)NNC(=O)c3ccccc3)coc2c1	none
CC(/C=N/n1c(-c2ccco2)n[nH]c1=S)=C\c1ccco1	none
CCN(CC)c1ccc(NC(=O)CN2CCN(c3nc(C)cc(C)n3)CC2)cc1	ALR inh 98
O=C(CSc1nnc(CNC(=O)c2cccs2)o1)Nc1ccccc1	none
Cc1cc(C(=O)CSc2nc(N)cc(N)n2)c(C)n1C1CC1	none
Cc1nccc(-c2sc(-c3cccs3)nc2C)n1	ALR inh 85
CCCc1cc(=O)[nH]c(SCc2ccccc2Cl)n1	ALR inh 99
COc1ccccc1C(=O)Nc1nc(C)cc(C)n1	none
CCc1ccc2oc(C(=O)NCC(c3ccc(OC)cc3)N3CCCCC3)c(C)c2c1 (configuration not stated)	none
COc1ccc(-c2nc3cc(C)ccn3c2NCC2CCCO2)cc1OC (configuration not stated)	none
COc1ccccc1/C=N/NC(=O)c1cc2c(OC)c(OC)ccc2[nH]1	Glyco luc inh 33.8
CN(C)c1cccc(C(=O)Nc2ccc(N3CCOCC3)cc2)c1	ALR inh 91
CC(C)Nc1ncnc2[nH]ncc12	none (no result: ALR inh, T cell modulator)
COc1cccc(CNC(=O)COC(=O)C2CC3CCCC(C2)C3=O)c1 (configuration not stated)	none
CC(NC(=O)CSc1ncn[nH]1)c1ccc(Cl)cc1Cl (configuration not stated)	none (no result: ALR inh, T cell modulator)
CC(=O)Nc1ccc(S(=O)(=O)N(C)c2ccc(OCC(=O)NCCc3ccccc3F)cc2)cc1	none (no result: ALR inh, T cell modulator)
O=C(c1ccc2c(c1)OCO2)N1CCN(c2ccccc2)CC1	ALR inh 98
COc1ccc(-c2nc3c(c(SCC(=O)N4CCCC4)n2)COC(C)(C)C3)cc1	none (no result: ALR inh)
CC(OC(=O)c1cccc(S(=O)(=O)N2CCCCC2)c1)C(=O)NC1CCCCC1C (configuration not stated)	none
Cc1nn2c(=S)[nH]nc2[nH]c1=O	ALR inh 95
CCN1CCN(CNC(=O)c2cnccn2)CC1	none
COc1ccc(OC)c(C2CC(=O)OC3=C2C(=O)CC(C)(C)C3)c1 (configuration not stated)	none
O=c1cc(N2CCN(c3ccccc3)CC2)[nH]c(=O)n1Cc1ccc(F)cc1	none
